Data on 30 molecules can be found in ChEMBL document CHEMBL1137611, “Toward potent ghrelin receptor ligands based on trisubstituted 1,2,4-triazole structure. 2. Synthesis and pharmacological in vitro and in vivo evaluations” (J Med Chem, 2007).

Assay [1] has as its target T1, Growth hormone secretagogue receptor type 1 (Homo sapiens, UniProt Q92847). The assay is described as follows: Agonist activity at human GHS1a receptor expressed in CHO cells assessed as accumulation of intracellular calcium level. The format is functional, cell-based. Put shortly: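 Fluo-4AM calcium assay in CHO cells transiently expressing hGHS-R1a. Fluorescence recorded at ex 485/em 525 nm over 60 s after automated addition of increasing agonist concentrations. EC50 taken from the dose-response curve.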

Assay [2] has as its target T1, Growth hormone secretagogue receptor type 1. The assay can be described thus: Activity at human GHS1a receptor expressed in CHO cells assessed as accumulation of intracellular calcium level at 10 uM relative to ghrelin. The format is functional, cell-based. Put shortly: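 CHO cells transiently electroporated with hGHS-R1a, loaded 24 h later with 1 μM Fluo-4AM (1 h, 37 °C, dark), then de-esterified 30 min at room temperature. Fluorescence (ex 485/em 525 nm) recorded over 60 s, compound at 10 μM added at 15 s. Triplicates, at least two independent experiments. Response expressed as percent of maximum with 0.1 μM ghrelin.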

Assay [3] shares this target. The assay is described as follows: Antagonist activity at human GHS1a receptor expressed in CHO cells assessed as accumulation of intracellular calcium level. Format: functional, cell-based.
The species entered for assay [4] is Rattus norvegicus. The assay is described as follows: Inhibition of hexarelin-stimulated cumulative food intake per 100 g body weight of Sprague-Dawley rat at 160 ug after 6 hrs. The format is functional. Put shortly: (§1)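 Young-adult male rats (125–150 g), singly housed, acclimated and trained. Compound given sc at time −10 min (0, 20, 80, 160 or 320 μg/kg), then hexarelin 80 μg/kg sc at time 0. Rats returned to home cages with a known amount of chow. Cumulative intake recorded as g food/100 g body weight at 2 h and 6 h.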

Assay [5] is filed under the species Rattus norvegicus. The assay can be described thus: Inhibition of hexarelin-stimulated cumulative food intake per 100 g body weight of Sprague-Dawley rat at 160 ug after 2 hrs. The format is functional. Put shortly:
as §1

The species entered for assay [6] is Rattus norvegicus. The assay can be described thus: Effect on cumulative food intake per 100 g body weight of Sprague-Dawley rat at 160 ug after 6 hrs. The format is functional. Put shortly: (§2)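 Young-adult male rats (125–150 g), singly housed, acclimated 1 week and trained daily for a further week. Test compound given sc at 160 μg/kg mid-morning, then returned to cages with a known amount of chow. Cumulative intake recorded at 2 or 6 h as g food/100 g body weight.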

Assay [7] is filed under the species Rattus norvegicus. The assay is described as follows: Effect on cumulative food intake per 100 g body weight of Sprague-Dawley rat at 160 ug after 2 hrs. Format: functional. Put shortly: as §2
The target of assay [8] is T1, Growth hormone secretagogue receptor type 1. The assay is described as follows: Displacement of [125I]His9-ghrelin from human cloned GHS1a receptor expressed in LLC PK1 cells. Format: cell-based.

SMILES strings stand for the structures.

T1 sequence (Q92847 whole entry): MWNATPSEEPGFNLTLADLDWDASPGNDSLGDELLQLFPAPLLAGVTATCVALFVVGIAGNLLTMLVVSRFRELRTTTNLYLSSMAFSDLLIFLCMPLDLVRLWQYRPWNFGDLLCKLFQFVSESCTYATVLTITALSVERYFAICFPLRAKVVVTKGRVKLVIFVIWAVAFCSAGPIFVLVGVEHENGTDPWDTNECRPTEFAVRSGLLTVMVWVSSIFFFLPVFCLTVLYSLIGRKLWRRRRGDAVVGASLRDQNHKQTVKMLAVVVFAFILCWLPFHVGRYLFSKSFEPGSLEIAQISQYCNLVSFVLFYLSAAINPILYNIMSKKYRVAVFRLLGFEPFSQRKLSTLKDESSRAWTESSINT

Regarding `COc1ccc(Cn2c(CCc3ccccc3)nnc2[C@@H](Cc2c[nH]c3ccccc23)NCCN)c(OC)c1`, the EC50 in assay [1] was 279 nM. Besides, in assay [2], the Activity was determined as 59%.
On to `COc1ccc(Cn2c(CCc3c[nH]c4ccccc34)nnc2[C@@H](Cc2c[nH]c3ccccc23)NC(=O)[C@H]2CCCCN2)cc1`, for which the Kb in assay [3] stood at 8 nM. Further, the Activity in assay [2] is 0%; in the assay listed under Rattus norvegicus [4], 1.68 g; in the assay filed under Rattus norvegicus [5], 1.25 g; in the assay filed under Rattus norvegicus [6], 0.06 g; in the assay filed under Rattus norvegicus [7], 0.04 g.
Consider `COc1ccc(Cn2c(CCc3ccccc3)nnc2[C@@H](Cc2c[nH]c3ccccc23)NC(=O)[C@@H]2C[C@@H](O)CN2)cc1`, for which the Activity in assay [2] was found to be 87%; in the assay filed under Rattus norvegicus [4], 0.35 g; in the assay listed under Rattus norvegicus [5], 0.02 g; in the assay listed under Rattus norvegicus [6], 0.01 g; in the assay listed under Rattus norvegicus [7], 0.01 g. The same molecule came in with an IC50 in assay [8] of 173 nM.
`COc1ccc(Cn2c(CCc3c[nH]c4ccccc34)nnc2[C@@H](Cc2c[nH]c3ccccc23)NC(=O)[C@H]2CCCNC2)cc1`: the half-maximal effective concentration (EC50) in assay [1] worked out at 2.5 nM. Also, the Activity in assay [2] came out at 111%; in the assay listed under Rattus norvegicus [4] it was 0.76 g; in the assay filed under Rattus norvegicus [5], 0.62 g; in the assay filed under Rattus norvegicus [6] it was 0.06 g; in the assay filed under Rattus norvegicus [7], 0.01 g.
Regarding `COc1ccc(Cn2c(CCc3c[nH]c4ccccc34)nnc2[C@@H](Cc2c[nH]c3ccccc23)NC(=O)CN)c(OC)c1`, the Kb in assay [3] was 27 nM. Moreover, the Activity came out at 0% in assay [2]; 0.74 g in the assay listed under Rattus norvegicus [4]; 0.39 g in the assay filed under Rattus norvegicus [5]; 0.01 g in the assay listed under Rattus norvegicus [6]; 0.01 g in the assay listed under Rattus norvegicus [7].
On to `COc1ccc(Cn2c(CCc3ccccc3)nnc2[C@@H](Cc2c[nH]c3ccccc23)NC(=O)[C@@H]2CCCNC2)cc1`, for which the EC50 in assay [1] stood at 36 nM. Also, in assay [2], the Activity was determined as 89%.
For the molecule `O=C(N[C@H](Cc1c[nH]c2ccccc12)c1nnc(CCc2c[nH]c3ccccc23)n1Cc1ccccc1)C1CCNCC1`, in assay [1], the 50% effective concentration (EC50) came out at 5.4 nM. The Activity in assay [2] turned out to be 75%; in the assay filed under Rattus norvegicus [4], 0.6 g; in the assay listed under Rattus norvegicus [5], 0.38 g; in the assay listed under Rattus norvegicus [6], 0.11 g; in the assay listed under Rattus norvegicus [7] it was 0.01 g. Besides, the IC50 in assay [8] came to 24 nM.
In the case of `Cc1ncccc1-n1c(CCc2ccccc2)nnc1[C@@H](Cc1c[nH]c2ccccc12)NC(=O)C1CCNCC1`, the Activity in assay [2] worked out at 78%. Moreover, in assay [8], the IC50 is above 1000 nM.
For `O=C(N[C@H](Cc1c[nH]c2ccccc12)c1nnc(CCc2c[nH]c3ccccc23)n1Cc1ccccc1)[C@H]1CCCNC1`, in assay [1], the EC50 came to 9.9 nM. The Activity in assay [2] stood at 50%; in the assay filed under Rattus norvegicus [4] it was 0.62 g; in the assay listed under Rattus norvegicus [5], 0.16 g; in the assay filed under Rattus norvegicus [6], 0.6 g; in the assay listed under Rattus norvegicus [7] it was 0.52 g. The molecule further showed an IC50 in assay [8] of 13 nM.
As for `COc1ccc(Cn2c(CCc3c[nH]c4ccccc34)nnc2[C@@H](Cc2c[nH]c3ccccc23)NC(=O)[C@@H]2CCCN2)cc1`, the Kb in assay [3] was found to be 6 nM. The Activity in assay [2] came to 2%; in the assay listed under Rattus norvegicus [4] it was 0.48 g; in the assay filed under Rattus norvegicus [5], 0.44 g; in the assay filed under Rattus norvegicus [6], 0.2 g; in the assay filed under Rattus norvegicus [7], 0.05 g.
As to `NCC(=O)N[C@H](Cc1c[nH]c2ccccc12)c1nnc(CCc2ccccc2)n1-c1ccccc1`, in assay [2], the Activity was determined as 7%. This molecule also had an IC50 in assay [8] above 1000 nM.
Turning to `CCc1ccc(-n2c(CCc3c[nH]c4ccccc34)nnc2[C@@H](Cc2c[nH]c3ccccc23)NC(=O)C2CCNCC2)cc1`, the EC50 in assay [1] worked out at 15 nM. Further, in assay [2], the Activity came out at 100%. In addition, in assay [8], the IC50 is 96 nM.
Turning to `COc1ccc(Cn2c(CCC3C=Nc4ccccc43)nnc2[C@@H](Cc2c[nH]c3ccccc23)NC(=O)CN)cc1` (some centres undefined), the Activity in assay [2] is 2%. In assay [8], the 50% inhibitory concentration (IC50) is 138 nM.
With `COc1ccc(Cn2c(CCc3c[nH]c4ccccc34)nnc2[C@@H](Cc2c[nH]c3ccccc23)NC(=O)C2CCNCC2)cc1`, in assay [1], the EC50 stood at 3 nM. For the same molecule, the Activity in assay [2] amounted to 93%; in the assay filed under Rattus norvegicus [4] it was 1.05 g; in the assay filed under Rattus norvegicus [5], 0.4 g; in the assay filed under Rattus norvegicus [6] it was 0.37 g; in the assay listed under Rattus norvegicus [7], 0.01 g.
Turning to `COc1ccc(Cn2c(CCc3c[nH]c4ccccc34)nnc2[C@@H](Cc2c[nH]c3ccccc23)NC(=O)[C@H]2CCCNC2)c(OC)c1`, in assay [1], the EC50 is 5.3 nM. For the same molecule, the Activity in assay [2] is 48%; in the assay listed under Rattus norvegicus [4] it was 0.65 g; in the assay listed under Rattus norvegicus [5], 0.33 g; in the assay listed under Rattus norvegicus [6] it was 0.01 g; in the assay listed under Rattus norvegicus [7], 0.01 g. Besides, in assay [8], the IC50 was 6.5 nM.
For `O=C(N[C@H](Cc1c[nH]c2ccccc12)c1nnc(CCc2c[nH]c3ccccc23)n1-c1ccccc1)C1CCNCC1`, the EC50 in assay [1] was 2.3 nM. The Activity in assay [2] was 100%.
In the case of `COc1ccc(Cn2c(CCc3ccccc3)nnc2[C@@H](Cc2c[nH]c3ccccc23)NC(=O)CN)c(OC)c1`, the Activity in assay [2] is 0%; in the assay listed under Rattus norvegicus [4], 1.48 g; in the assay filed under Rattus norvegicus [5], 1.26 g; in the assay listed under Rattus norvegicus [6], 0.08 g; in the assay filed under Rattus norvegicus [7], 0.01 g. The same molecule returned an IC50 in assay [8] of 154 nM.
`COc1ccc(-n2c(CCc3ccccc3)nnc2[C@@H](Cc2c[nH]c3ccccc23)NC(=O)CN)c(OC)c1`: in assay [2], the Activity came out at 27%. In assay [8], the IC50 was above 1000 nM.
For `COc1ccc(Cn2c(CCc3ccccc3)nnc2[C@@H](Cc2c[nH]c3ccccc23)NC(=O)[C@H]2CCCNC2)cc1`, the Kb in assay [3] is 10 nM. The Activity in assay [2] is 20%.
On to `CCc1ccc(-n2c(CCc3c[nH]c4ccccc34)nnc2[C@@H](Cc2c[nH]c3ccccc23)NC(=O)[C@@H]2CCCN2)cc1`, for which the Activity in assay [2] stood at 5%. The molecule further showed a 50% inhibitory concentration (IC50) in assay [8] of 350 nM.
With `CCc1ccc(Cn2c(CCc3ccccc3)nnc2[C@@H](Cc2c[nH]c3ccccc23)NC(=O)C2CCNCC2)cc1`, the EC50 in assay [1] came out at 7.7 nM. Further, the Activity in assay [2] is 101%; in the assay filed under Rattus norvegicus [4] it was 1.66 g; in the assay listed under Rattus norvegicus [5], 1.4 g; in the assay listed under Rattus norvegicus [6], 0.35 g; in the assay filed under Rattus norvegicus [7], 0.03 g.
For the molecule `COc1ccc(Cn2c(CCc3ccccc3)nnc2[C@@H](Cc2c[nH]c3ccccc23)NC(=O)C2CCCCN2)cc1` (single isomer, unassigned), the Activity in assay [2] was 3%; in the assay listed under Rattus norvegicus [4], 0.56 g; in the assay listed under Rattus norvegicus [5], 0.06 g; in the assay filed under Rattus norvegicus [6] it was 0.01 g; in the assay filed under Rattus norvegicus [7] it was 0.01 g.
Consider `COc1ccc(Cn2c(CCc3c[nH]c4ccccc34)nnc2[C@@H](Cc2c[nH]c3ccccc23)NC(=O)[C@@H]2CCCN2)c(OC)c1`, for which, in assay [3], the Kb was found to be 11 nM. In assay [2], the Activity is 0%. The IC50 in assay [8] amounted to 5.6 nM.
With `CCc1ccc(-n2c(CCc3c[nH]c4ccccc34)nnc2[C@@H](Cc2c[nH]c3ccccc23)NC(=O)CN)cc1`, the Activity in assay [2] amounted to 4%. This molecule yielded an IC50 in assay [8] above 1000 nM.
On to `CC(C)(N)C(=O)N[C@H](Cc1c[nH]c2ccccc12)c1nnc(CCc2c[nH]c3ccccc23)n1Cc1ccccc1`, for which the Activity in assay [2] came to 73%.
`CCc1ccc(Cn2c(CCc3ccccc3)nnc2[C@@H](Cc2c[nH]c3ccccc23)NC(=O)CN)cc1`: the Activity worked out at 0% in assay [2]; 0.81 g in the assay listed under Rattus norvegicus [4]; 0.79 g in the assay filed under Rattus norvegicus [5]; 0.03 g in the assay filed under Rattus norvegicus [6]; 0.01 g in the assay filed under Rattus norvegicus [7]. This molecule also came in with an IC50 in assay [8] of 759 nM.
Consider `CCc1ccc(Cn2c(CCc3ccccc3)nnc2[C@@H](Cc2c[nH]c3ccccc23)NC(=O)[C@H]2CCCNC2)cc1`, for which, in assay [2], the Activity stood at 11%. This molecule also had an IC50 in assay [8] of 130 nM.
Consider `COc1ccc(Cn2c(CCc3ccccc3)nnc2[C@@H](Cc2c[nH]c3ccccc23)NC(=O)[C@@H]2CCCCN2)c(OC)c1`, for which the Activity in assay [2] worked out at 0%. The same molecule displayed an IC50 in assay [8] of 134 nM.
As for `COc1ccc(Cn2c(CCc3c[nH]c4ccccc34)nnc2[C@@H](Cc2c[nH]c3ccccc23)NC(=O)C2CCNCC2)c(OC)c1`, in assay [1], the EC50 came to 0.6 nM. The Activity was 77% in assay [2]; 0.86 g in the assay listed under Rattus norvegicus [4]; 0.11 g in the assay listed under Rattus norvegicus [5]; 0.01 g in the assay filed under Rattus norvegicus [6]; 0.01 g in the assay filed under Rattus norvegicus [7].
As for `COc1ccc(Cn2c(CCc3c[nH]c4ccccc34)nnc2[C@@H](Cc2c[nH]c3ccccc23)NC(=O)C(C)(C)N)cc1`, the antagonist dissociation constant (Kb) in assay [3] came out at 4 nM. Further, the Activity in assay [2] came to 9%.
